Five molecules from ChEMBL document CHEMBL1130337 (J Med Chem, 1997) can be followed below.

SMILES strings stand for the structures. A value given as a limit tells only on which side of the number the result lay.

Assay [1] is described as follows: Inhibitory concentration against ACPD-sensitive radioligand [3H]glutamate binding to Group II Metabotropic glutamate receptor in rat forebrain membranes. Type of assay: cell membranes, Membrane. The method in brief:
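Rat forebrain membranes; displacement of ACPD-sensitive [3H]glutamate binding (10 nM radioligand).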

The target in assay [2] is Glutamate receptor ionotropic, kainate. Description: Inhibitory concentration against radioligand [3H]-Kainate binding to Ionotropic glutamate receptor kainate in rat forebrain membranes. Type of assay: cell membranes, Membrane. The method in brief:
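Rat forebrain membranes; displacement of [3H]kainate (5 nM) binding. Compounds screened at concentrations up to 100 µM (triplicate analysis at 1, 10 and 100 µM).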

The target of another assay is Glutamate NMDA receptor. Description: Inhibitory concentration against radioligand [3H]CGS-19,755 binding to N-methyl-D-aspartate glutamate receptor in rat forebrain membranes. Type of assay: cell membranes, Membrane. The method in brief:
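Rat forebrain membranes; displacement of [3H]CGS19755 (10 nM) binding. Compounds screened at concentrations up to 100 µM (triplicate analysis at 1, 10 and 100 µM).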

Assay [3] is filed under the species Rattus norvegicus. Description: Compound was evaluated by measuring the ability to influence forskolin-stimulated cAMP formation in adult rat cerebral cortical slices. Type of assay: functional. The method in brief: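 Adult rat cerebral cortical slices; cAMP formation stimulated with forskolin (30 µM), and suppression of that cAMP formation measured. EC50 values derived from concentration-response curves.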

Assay [4] is filed under the species Rattus norvegicus. Description: Compound was evaluated by measuring the ability to influence stimulated basal [3H]-IP formation in adult rat cerebral cortical slices. Type of assay: functional. Summed up:
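Rat cerebral cortical slices labeled for [3H]phosphoinositide hydrolysis; accumulation of tritiated inositol monophosphates ([3H]IP) measured against basal levels. Concentrations tested up to 300 µM.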

The target in assay [5] is Glutamate receptor ionotropic, AMPA (Rattus norvegicus, UniProt P19490+P19491+P19492+P19493). The assay can be described thus: Inhibitory concentration against radioligand [3H]AMPA binding to Ionotropic glutamate receptor AMPA in rat forebrain membranes. Type of assay: cell membranes, Membrane.
Assay [6] is filed under the species Mus musculus. The assay can be described thus: Oral effective dose evaluated in mice by mouse limbic seizure assay. Type of assay: functional, Limbic system. The method in brief:
(§1)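 Male NIH Swiss mice (20-25 g) given test drug ip or po 30 min before unilateral intracerebral 1S,3R-ACPD (400 nmol), injected 2 mm lateral to bregma at 3.7 mm depth. Scored as the number of animals showing limbic seizures (clonic forelimb contractions, rearing, falling) during the observation period. ED50 in mg/kg.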

Assay [7] is filed under the species Mus musculus. The assay can be described thus: Oral effective dose was evaluated in mice by automated elevated plus-maze assay. Type of assay: functional. The method in brief: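 Male NIH Swiss mice (20-35 g), acclimated ≥3 days on a 12 h light/dark cycle, dosed 30 min before a 5-min test on an automated elevated plus maze. Mice started on the closed platform; closed arm, open arm and nosepoke counts recorded. Dose-response for open arm activity gives the ED50 (mg/kg).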

In assay [8] the test system is Mus musculus. The assay can be described thus: Intraperitoneal effective dose evaluated in mice by mouse limbic seizure assay. Type of assay: functional, Limbic system. The method in brief:
as §1

In the case of `N[C@H](C(=O)O)[C@H]1C[C@@H]1C(=O)O`, the values for the IC50 (in assay [1]; in assay [2]; on Glutamate NMDA receptor) were 0.454 µM, above 100 µM and above 100 µM, respectively. Further, the values for the EC50 in the assay filed under Rattus norvegicus [3] (Rattus norvegicus) and in the assay listed under Rattus norvegicus [4] were 1.1 µM and 25.4 µM, respectively.
In the case of `N[C@]1(C(=O)O)CC[C@H]2[C@H](C(=O)O)[C@H]21` (racemic), the IC50 is above 100 µM in assay [1], above 100 µM in [2], above 100 µM in [5] and 62.4 µM at Glutamate NMDA receptor.
Consider `N[C@@]1(C(=O)O)CC[C@H]2[C@H](C(=O)O)[C@H]21` (racemic), for which the IC50 in [1] is 0.318 µM. The EC50 in the assay filed under Rattus norvegicus [3] stood at 0.086 µM.
Molecule `N[C@@]1(C(=O)O)CC[C@H]2[C@H](C(=O)O)[C@H]21` (stereo in doubt; (+)-9) registered an IC50 in assay [1] of 0.18 µM. Also, the results for the ED50 in the assay filed under Mus musculus [6], in the assay filed under Mus musculus [7] and in the assay on Mus musculus [8] were 45.6 mg/kg, 0.5 mg/kg and 17 mg/kg, respectively. Moreover, the EC50 in the assay listed under Rattus norvegicus [3] is 0.055 µM; in the assay listed under Rattus norvegicus [4], above 300 µM.
As to `N[C@@]1(C(=O)O)CC[C@H]2[C@H](C(=O)O)[C@H]21` (stereo in doubt; (-)-9), the IC50 (in assay [1]; in assay [2]; in [5]; at Glutamate NMDA receptor) was above 100 µM throughout. In the assay filed under Rattus norvegicus [3], the EC50 is above 300 µM. In the assay on Mus musculus [8], the ED50 was above 100 mg/kg.
